This is an account of results in publication PMC3502708 (Journal of molecular biology, 2012).

Test [1] deals with T1, MORF PHD1/2 fingers (Homo sapiens, UniProt Q8WYB5).
T1 sequence (Q8WYB5 211-329): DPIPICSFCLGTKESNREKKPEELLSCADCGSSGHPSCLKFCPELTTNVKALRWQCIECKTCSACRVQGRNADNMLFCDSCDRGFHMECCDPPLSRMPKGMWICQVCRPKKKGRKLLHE
The test is described as follows: NMR titration. Format: binding. To be noted: for Chemical shift changes / binding of MORF PHD1/2 by NMR (in words): 0.1 mM 15N-labeled PHD1/2, 298K.

Test [2] has as its system endogenous H3K14ac / histone H3 in HEK293 cells. Format: cell-based. To be noted: TSA 3 μM, 6 h prior to harvesting, Flag-N-MORF IP. The essentials:
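HEK293 cells were seeded at 300,000 per 6 cm dish and lipofection-transfected with Flag-tagged MORF N-terminal constructs (aa 1–352, or aa 1–215 lacking PHD1/2). After about 48 h, cells were lysed in buffer with 150 mM KCl and immunoprecipitated on anti-Flag M2 agarose. Beads were washed extensively and eluted in 50 mM phosphoric acid. Blots were probed with anti-Flag, anti-H3K14ac and anti-H3. Where indicated, TSA (3 μM) was added to the medium 6 h before harvest.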

The subject of test [3] is ING5 PHD finger. The note with it: ref [13]; cited from earlier work.
Test [4] has as its target MOZ PHD1/2 fingers (Homo sapiens, UniProt Q92794). The test can be described thus: Tryptophan fluorescence binding, MOZ PHD1/2. The note with it: as seen in NMR and fluorescence assays.
Test [5] concerns the target double PHD fingers of DPF3. The note with it: read-out: Kd, double PHD fingers of DPF3; ref [31]; cited from earlier work.
Test [6] has as its target T1, MORF PHD1/2 fingers. The test can be described thus: Tryptophan fluorescence binding, MORF PHD1/2. The note with it: 25 °C, H3un vs acetylated peptides.

Sequence of MOZ PHD1/2 fingers (Q92794 207-318): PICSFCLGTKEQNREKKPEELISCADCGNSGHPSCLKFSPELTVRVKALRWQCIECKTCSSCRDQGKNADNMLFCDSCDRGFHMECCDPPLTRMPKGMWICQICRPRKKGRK

In the case of `C[C@H](N)C(=O)N[C@@H](CCCNC(=N)N)C(=O)N[C@H](C(=O)N[C@@H](CCCC[N+](C)(C)C)C(=O)N[C@@H](CCC(N)=O)C(=O)N[C@H](C(=O)N[C@@H](C)C(=O)N[C@@H](CCCNC(=N)N)C(=O)N[C@@H](CCCCN)C(=O)N[C@@H](CO)C(=O)N[C@H](C(=O)NCC(=O)O)[C@@H](C)O)[C@@H](C)O)[C@@H](C)O` [H3K4me3], the “Chemical shift changes / binding of MORF PHD1/2 by NMR (in words)” value (“Chemical shift changes / binding” for short) in test [1] (1H,15N HSQC titration) was “small changes in the NMR spectra of PHD1/2”. Besides, the “Affinity of MORF PHD1/2 relative to H3un or H3K9ac” value in test [1] (NMR titration, 298K) is listed as “three orders of magnitude lower than affinity of this protein toward H3un or H3K9ac”.

Consider `CC(=O)NCCCC[C@H](N)C(=O)O` [acetylated lysine amino acid, reference compound], for which the “Chemical shift changes / binding” value in test [1] (1H,15N HSQC titration) is “lack of any significant resonance perturbations”.

Take `CC(/C=C/C(=O)NO)=C\[C@@H](C)C(=O)c1ccc(N(C)C)cc1` [trichostatin A (TSA), trichostatin A, reference compound]: the “Effect on association of N-MORF with histone H3” value in test [2] is reported as “enhanced the association of N-MORF with histone H3”.

“H3 (3–10): peptide comprising amino acids Thr3-Ser10 but missing Ala1 and Arg2 (TKQTARKS)”: in test [1] (1H,15N HSQC, 298K, 5-fold excess of H3 (3–10)), the “Chemical shift changes of MORF PHD1/2 with 5-fold excess of peptide (in words)” value is listed as “no changes in the NMR spectra of PHD1/2”.

In the case of “H3 peptide (amino acids 1–20): longer unmodified H3 peptide (amino acids 1–20)”, the “Chemical shift changes / binding” value in test [1] (1H,15N HSQC titration) was “induced similar resonance perturbations”.

In general, Kd refers to the free concentration of one partner at which half of the binding sites on the other are occupied at equilibrium, for simple one-to-one binding. Turning to “H3un: peptide corresponding to amino acids 1–12 of unmodified histone H3 (NMR); length for fluorescence not printed”, in test [1] (1H,15N HSQC titration, 298K, short peptide, amino acids 1–12), the “Binding of MORF PHD1/2 by NMR, short peptide (in words)” value is given as “Substantial chemical shift changes”. Moreover, the “Binding to ING5 PHD finger (in words)” value in test [3] was “does not associate with H3un”. In addition, the “Affinity of MOZ PHD1/2 relative to H3K14ac and H3K9ac” value in test [4] is given as “two to three fold weaker”. Further, the Kd in test [5] was 2 µM. Moreover, in test [6], the “Affinity of MORF PHD1/2 relative to H3K9ac and H3K14ac” value is “two to three fold weaker”.

As for “H4 peptide (residues 1–23): H4 peptide (residues 1–23) [reference compound]”, the “Chemical shift changes / binding” value in test [1] (1H,15N HSQC titration) is “unable to trigger chemical shift changes in MORF PHD1/2”.
